DSG3 Ab inh: human desmoglein-3 autoantibody binding inhibition; P32926; DSG3-coupled beads, scFv-anti-DSG3-GFP binding, flow cytometry; stronger effect = lower value; binding (percent of control), % at 10 µM; 310,000 compounds, 0.48% hits; AID 588358;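 active = binding more than 3 SD below its plate's average and above zero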;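 also: hits lower antibody fragment binding to DSG3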
Target sequence (P32926 whole entry, looked up, the tested form may be a part): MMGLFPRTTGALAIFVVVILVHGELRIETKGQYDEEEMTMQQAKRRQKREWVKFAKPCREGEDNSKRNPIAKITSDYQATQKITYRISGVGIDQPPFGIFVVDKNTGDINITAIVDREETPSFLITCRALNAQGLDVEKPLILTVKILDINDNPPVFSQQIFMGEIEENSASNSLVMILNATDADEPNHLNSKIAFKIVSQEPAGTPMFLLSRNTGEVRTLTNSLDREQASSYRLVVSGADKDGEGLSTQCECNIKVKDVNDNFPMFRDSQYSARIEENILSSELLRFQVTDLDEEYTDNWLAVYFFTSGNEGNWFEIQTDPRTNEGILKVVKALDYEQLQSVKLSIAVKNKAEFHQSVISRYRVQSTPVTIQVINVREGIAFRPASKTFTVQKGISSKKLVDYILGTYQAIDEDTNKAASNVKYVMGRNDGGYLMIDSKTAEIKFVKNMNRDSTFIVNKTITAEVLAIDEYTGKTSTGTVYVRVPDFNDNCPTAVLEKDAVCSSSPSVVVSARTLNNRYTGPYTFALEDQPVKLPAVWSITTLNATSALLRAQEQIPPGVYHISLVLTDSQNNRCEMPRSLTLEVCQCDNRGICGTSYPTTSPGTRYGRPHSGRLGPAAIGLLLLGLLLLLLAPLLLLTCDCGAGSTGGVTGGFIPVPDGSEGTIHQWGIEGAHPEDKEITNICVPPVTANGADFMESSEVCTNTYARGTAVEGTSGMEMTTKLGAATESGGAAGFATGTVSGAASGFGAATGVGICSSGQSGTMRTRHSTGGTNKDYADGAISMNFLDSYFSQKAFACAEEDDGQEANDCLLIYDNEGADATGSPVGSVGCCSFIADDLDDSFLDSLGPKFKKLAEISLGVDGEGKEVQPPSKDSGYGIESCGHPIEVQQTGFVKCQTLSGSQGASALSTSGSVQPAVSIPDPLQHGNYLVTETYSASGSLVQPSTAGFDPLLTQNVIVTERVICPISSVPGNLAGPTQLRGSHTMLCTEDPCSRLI
DNMT1 block: DNMT1 (human) enzyme inhibition | 360,000 compounds, 0.83% hits | DNMT1 molecular beacon, Hinp1I cleavage, fluorescence | inhibition (reported as % activation of signal), % at 10 µM | AID 588458 | P26358; in the data active = inhibition above about 50%
SUMO1-SIM PPI: SUMO1-SIM interaction modulation | SUMO1 binding to a labelled peptide, TR-FRET, 1 h | 360,000 compounds, 0.33% hits | inhibition, % at 20 µM | P63165 | AID 602429; in the data active = inhibition above about 37%
HCV NS3 hel inh: inhibitors of Hepatitis C virus NS3 helicase. NS3 helicase DNA unwinding, Cy5 molecular beacon fluorescence. AID 1800. 290,000 compounds, 0.56% hits. inhibition, % at 10.9 µM;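 active = inhibition above the mean of all tested compounds plus 3 SD, set per campaign, cut at about 35% in these data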;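 also: 0% = DMSO wells and 100% = thioflavine S control wells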
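Material: hepatitis C virus NS3 helicase domain fragment enzyme; measured by: Cy5 fluorescence, 0 and 60 min reads; control set: DMSO and thioflavine S; incubation: 60 min unwinding reaction at 25 °C after ATP addition; read-out basis: % inhibition from 60/0 min fluorescence ratio, DMSO 0%, thioflavine S 100%; repeats: singlicate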
UHRF1 MBD2 ctr: human UHRF1 methylated DNA binding inhibitors. UHRF1 binding to methylated oligo, TR-FRET. Q96T88. inhibition, % at 4.4 µM. 370,000 compounds, 0.75% hits;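 also: UHRF1 SRA domain binding a hemimethylated CpG hairpin DNA probe; 0% = median of test compound wells and 100% = reference inhibitor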
MBD2 inh: inhibitors of human MBD2 binding to methylated oligonucleotide | inhibition, % at 4.4 µM | Q9UBB5 | 370,000 compounds, 0.31% hits | TR-FRET; in the data active = inhibition above about 13%
UHRF1 ctr MBD2: inhibits human UHRF1 binding to methylated oligonucleotide, MBD2 counter-screen | TR-FRET | 1,000 compounds, 25% hits | shares compounds with MBD2 inh | inhibition, % at 4.4 µM;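 also: UHRF1 SRA domain binding a labeled hemimethylated CpG hairpin DNA; 0% = vehicle only and 100% = reference inhibitor with vehicle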
MBD2 DBD conf: MBD2-DBD methyl-DNA binding inhibition, TR-FRET confirmation. shares compounds with MBD2 inh. TR-FRET MBD2-DBD binding to methylated oligonucleotide. inhibition, % at 4.4 µM. 1,000 compounds, 26% hits. AID 720531; in the data active = inhibition above about 14%
An asterisk follows results filed as active; · = no result given. Compounds with a hit are over-represented: about 2.5% of the library has one in this group of screens. Rule as the data show it, unless noted: active = inhibition above about 21%; inactive = the rest.

SMILES	DSG3 Ab inh	DNMT1 block	SUMO1-SIM PPI	HCV NS3 hel inh	UHRF1 MBD2 ctr	MBD2 inh	UHRF1 ctr MBD2	MBD2 DBD conf
O=C(CCc1nc(-c2ccc(Cl)cc2)no1)OCc1ccc(Br)cc1	108.2	-4.7	-1.5	2.9	27.6*	14.9*	5.6	5.0
COc1ccccc1NS(=O)(=O)/C=C/c1ccccc1	102.5	2.8	5.4	-1.1	4.1	13.8*	5.8	3.8
COc1cc(/C=C2\CCc3c2nc2ccccc2c3C(=O)O)cc(OC)c1OC	98.2	96.9*	47.7*	20.4	48.5*	25.7*	33.9*	14.5*
CN(C)CCN1CCN(C2CN(Cc3cn(Cc4ccccc4)nn3)S(=O)(=O)C2)CC1 (stereo not drawn)	·	·	-3.4	·	20.4	14.8*	6.1	7.9
COc1ccccc1N1CCN(C(=O)C(C)CS(=O)(=O)c2ccc3c(c2)NC(=O)CS3)CC1 (stereo not drawn)	89.8	42.9	28.6	6.5	82.7*	76.5*	15.2	7.8
COc1ccc(CC(=O)NCc2nnc(SCC(=O)Nc3cccc(F)c3)n2C)cc1	97.2	1.2	2.5	-0.9	-2.1	-2.0	·	·
Cc1cc(OCC(=O)OCC(=O)N(C)Cc2ccccc2C)ccc1Cl	99.3	-7.2	2.4	·	-1.6	1.3	·	·
COc1ccc(-c2cc(C(F)(F)F)n3nc(C)cc3n2)cc1	98.2	3.4	-22.1	1.2	-1.5	2.9	·	·
CCCOc1ccccc1C1CC(=O)Nc2cc3c(cc21)OCCO3 (stereo not drawn)	111.0	-6.4	2.0	-0.2	·	·	·	·
COc1ccccc1NC(=O)CSc1nc(O)c(Cc2ccccc2)c(=O)[nH]1	97.9	-0.1	4.3	8.8	-1.1	-3.3	·	·
CNS(=O)(=O)c1cccc(C(=O)OCC(=O)Nc2ccccc2F)c1	104.2	4.7	16.0	0.5	25.7*	16.7*	4.1	1.8
O=C(CN(CC1CCCO1)C(=O)CCC(=O)Nc1nccs1)NCC1CCCO1 (stereo not drawn)	·	-1.8	-1.4	-7.8	-1.3	-0.3	·	·
N=C1C(c2nc3ccccc3s2)=C(O)CN1NC(=O)c1ccccc1[N+](=O)[O-]	95.0	11.7	0.7	7.8	0.5	3.4	·	·
COc1ccc(C(CC(=O)N2CCOCC2)C(C)C)cc1 (stereo not drawn)	104.9	4.4	-0.1	-1.7	23.5*	14.6*	7.4	2.6
COc1ccc(/C=C2/SC(=O)N(CCC(=O)Nc3ccc(C)cc3)C2=O)cc1OC	·	·	·	1.2	1.3	-4.6	·	·
CC(C)(C)C(=O)NC1CCN(S(=O)(=O)c2ccccc2F)CC1	104.9	2.7	0.8	10.2	-0.8	14.6*	6.8	2.6
Cc1cc(NC(=O)C2CCN(S(=O)(=O)c3cnc[nH]3)CC2)ccc1Br	90.7	-0.9	4.3	4.1	20.5	13.8*	3.6	1.9
CCOC(=O)CSc1nc(N)c(C#N)c(-c2ccc(OC)cc2)c1C#N	68.1	5.8	-7.1	-10.9	3.8	-1.6	·	·
C/C(=N/NC(=O)c1ccco1)c1ccc(NC(=O)c2ccc(F)cc2)cc1	97.4	-4.4	-2.7	-0.3	7.2	13.7*	0.3	2.1
O=C(COC(=O)COc1ccc(Nc2ccccc2)cc1)NCc1ccco1	101.1	-6.7	-1.4	14.9	-2.6	0.1	·	·
CCCOc1ccc(N2C(=O)CC(N(Cc3ccco3)C(=O)CCC(=O)O)C2=O)cc1 (stereo not drawn)	98.6	2.4	-0.8	2.1	1.6	16.3*	4.0	1.6
COC(=O)c1cc(-c2cccc([N+](=O)[O-])c2)c2c(=O)[nH]c(=O)n(C)c2n1	102.7	-2.1	-13.4	-11.2	23.0*	13.5*	7.9	3.5
COC(=O)c1ccc(OCC(=O)c2ccccc2)cc1	92.9	-2.4	-1.5	-2.3	21.1*	15.8*	7.8	3.9

Screening results as filed in PubChem BioAssay.
